Common to all, as to assay type: ADME
For series [1], the target named is T1, Solute carrier family 15 member 1 (Homo sapiens, UniProt P46059).
T1 sequence (P46059 whole entry): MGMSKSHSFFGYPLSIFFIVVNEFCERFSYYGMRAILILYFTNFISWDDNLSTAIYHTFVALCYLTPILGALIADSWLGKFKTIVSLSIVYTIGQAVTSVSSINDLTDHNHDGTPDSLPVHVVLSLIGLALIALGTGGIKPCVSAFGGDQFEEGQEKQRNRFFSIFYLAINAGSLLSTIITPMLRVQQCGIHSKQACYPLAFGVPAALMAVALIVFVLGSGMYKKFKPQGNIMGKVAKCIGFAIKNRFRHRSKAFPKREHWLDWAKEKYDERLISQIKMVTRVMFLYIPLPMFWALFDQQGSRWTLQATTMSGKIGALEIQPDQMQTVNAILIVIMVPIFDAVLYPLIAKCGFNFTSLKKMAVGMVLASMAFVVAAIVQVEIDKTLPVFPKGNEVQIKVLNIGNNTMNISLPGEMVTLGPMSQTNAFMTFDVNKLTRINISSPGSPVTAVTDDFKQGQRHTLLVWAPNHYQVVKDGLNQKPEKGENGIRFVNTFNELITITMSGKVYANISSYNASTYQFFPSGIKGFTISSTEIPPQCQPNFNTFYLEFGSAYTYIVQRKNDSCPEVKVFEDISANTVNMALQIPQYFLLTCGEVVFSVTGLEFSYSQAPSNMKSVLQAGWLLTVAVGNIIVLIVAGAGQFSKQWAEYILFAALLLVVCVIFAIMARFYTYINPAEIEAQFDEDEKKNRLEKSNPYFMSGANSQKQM
The series can be described thus: Drug uptake in Pichia pastoris GS115 expressing human recombinant PEPT1 at 5 uM after 30s by dual-channel liquid scintillation counting analysis in presence of cefazolin relative to control. Particulars: 0.5 min. The method in brief:
(§1)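 [3H]GlySar 5.0 µM final, 30-s uptake at 24°C in 100 mM potassium phosphate pH 6.5, with or without a potential inhibitor at 10 mM. Cells are methanol-induced transformants. Values are vector-subtracted and expressed as percent of buffer control. Mean ± SE (n=3). ANOVA with Dunnett's test.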

For series [2], the target named is T2, Solute carrier family 15 member 1 (Mus musculus, UniProt Q9JIP7).
T2 sequence (Q9JIP7 whole entry): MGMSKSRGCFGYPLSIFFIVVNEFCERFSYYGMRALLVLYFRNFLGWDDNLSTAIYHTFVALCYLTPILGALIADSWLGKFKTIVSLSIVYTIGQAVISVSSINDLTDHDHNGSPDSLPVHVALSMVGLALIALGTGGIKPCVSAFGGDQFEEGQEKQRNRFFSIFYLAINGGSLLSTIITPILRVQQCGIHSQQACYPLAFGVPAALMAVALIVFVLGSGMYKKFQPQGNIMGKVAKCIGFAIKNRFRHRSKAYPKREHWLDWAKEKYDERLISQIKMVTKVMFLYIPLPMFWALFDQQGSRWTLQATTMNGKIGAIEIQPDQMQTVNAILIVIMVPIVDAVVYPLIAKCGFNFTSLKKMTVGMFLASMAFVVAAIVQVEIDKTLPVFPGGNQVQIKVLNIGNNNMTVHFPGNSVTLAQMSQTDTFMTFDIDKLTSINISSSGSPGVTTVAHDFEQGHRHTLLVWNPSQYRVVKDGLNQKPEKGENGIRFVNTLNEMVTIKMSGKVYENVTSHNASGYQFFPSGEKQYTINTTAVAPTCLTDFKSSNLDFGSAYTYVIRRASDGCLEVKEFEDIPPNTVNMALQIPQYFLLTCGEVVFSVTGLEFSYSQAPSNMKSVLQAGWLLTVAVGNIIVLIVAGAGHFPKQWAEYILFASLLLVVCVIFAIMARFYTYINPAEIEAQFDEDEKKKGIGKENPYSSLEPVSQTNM
The series can be described thus: Drug uptake in Pichia pastoris GS115 expressing mouse recombinant PEPT1 at 5 uM after 30s by dual-channel liquid scintillation counting analysis in presence of cephradine relative to control. As to conditions: 0.5 min. The essentials:
as §1

The next series concerns the target T3, PEPT1 (Mus musculus, UniProt Q9JIP7).
T3 sequence (Q9JIP7 whole entry): T2 sequence (Q9JIP7 whole entry)
The series can be described thus: Drug uptake in Pichia pastoris GS115 expressing mouse recombinant PEPT1 at 5 uM after 30 mins by dual-channel liquid scintillation counting analysis relative to vector control. As to conditions: read-out: FC. The method in brief: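 5.0 µM radiolabelled substrate ([3H]GlySar or [14C]oseltamivir) is incubated 30 min at 24°C with induced transformants in 100 mM potassium phosphate pH 6.5. Cell-associated radioactivity is counted by scintillation after standing 24 h and normalised to OD600. Results are compared with pPIC3.5K vector-alone cells. Mean ± SE (n=6).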

Series [3] concerns the target T2, Solute carrier family 15 member 1. The series can be described thus: Drug uptake in Pichia pastoris GS115 expressing mouse recombinant PEPT1 at 5 uM after 30s by dual-channel liquid scintillation counting analysis in presence of TEA relative to control. Particulars: 0.5 min. The essentials:
as §1

For series [4] the target is unchanged. The series can be described thus: Drug uptake in Pichia pastoris GS115 expressing mouse recombinant PEPT1 at 5 uM after 30s by dual-channel liquid scintillation counting analysis relative to control. As to conditions: in vivo, 0.5 min. The method in brief: as §1
Series [5] concerns the target T1, Solute carrier family 15 member 1. The series can be described thus: Drug uptake in Pichia pastoris GS115 expressing human recombinant PEPT1 at 5 uM after 30s by dual-channel liquid scintillation counting analysis in presence of glycine relative to control. Particulars: 0.5 min. The essentials:
as §1

On to `[3H]C(C(=O)O)N(C)C(=O)CN` (stereo unspecified), for which the Drug uptake came to 81.1% in series [1]; 9.8% in series [2]; 83.7% in series [3]; 100% in series [4]; 130% in series [5]. The uptake ratio at 0.5 h, 5 µM at PEPT1 was 100.

These data come from ChEMBL document CHEMBL3526053, “Species-dependent uptake of glycylsarcosine but not oseltamivir in Pichia pastoris expressing the rat, mouse, and human intestinal peptide transporter PEPT1” (Drug Metab Dispos, 2012).
